This note sets out measurements from ChEMBL document CHEMBL5550111, “Design, synthesis and biological evaluation of aryloxy thiophosphoramidate triesters of anticancer nucleoside analogues” (Bioorg Med Chem, 2024).

Data set [1] deals with COLO 205. The data set is described as follows: Cytotoxicity against human COLO 205 cells assessed as maximum inhibition of cell viability upto 198 uM incubated for 72 hrs by MTS assay relative to control. To be noted: up to 198 µM. The data set is classed as functional. The gist of the method: (§1)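 Cells seeded at 0.5 to 100 × 10^3 per well the day before drug addition, then exposed to compound for 72 h. MTS added afterwards, with a further 4 h at 37 °C, and absorbance read. Tested in duplicate at 9 serial 3.16-fold dilutions, top concentration 198 μM. MI% is the maximum inhibition of viability across the tested range.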
Background: Tetrazolium assays rely on reduction of a dye to a coloured formazan, in cell work by metabolically active cells.

The nature of data set [2]: Prodrug activation assessed as carboxypeptidase Y (unknown origin) mediated (2S)-2-[[[(2R,3S,5R)-[…]-3-hydroxy-tetrahydrofuran-2-yl]methoxy-hydroxy-phosphoryl]amino]propanoic acid formation from intermediate (2S)-2-[[[(2R,3S,5R)-5-(5-fluoro-2,4-dioxo-pyrimidin-1-yl)-3-hydroxy-tetrahydrofuran-2-yl]methoxy-(1-naphthyloxy)phosphinothioyl]amino]propanoic acid at 5 mg measured for 48 hrs by 31P-NMR assay. To be noted: […]. Put shortly: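 Thiophosphoramidate (5 mg, about 0.008 mmol) dissolved in 150 µL acetone-d6, with 300 µL TRIZMA buffer pH 7.6 added. Enzymatic conversion followed by 31P-NMR.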

Data set [3] concerns HT-29. The data set is described as follows: Cytotoxicity against human HT-29 cells assessed as inhibition of cell viability incubated for 72 hrs by MTS assay. The data set is classed as functional, cell-based. To be noted: HT-29, 72 h. Put shortly: (§2)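 Cells seeded at 0.5 to 100 × 10^3 per well the day before treatment, then exposed for 72 h to 9 serial concentrations (3.16-fold dilutions, top 198 μM), in duplicate. MTS added for a final 4 h at 37 °C and absorbance read. IC50 is the concentration giving 50% loss of viability. MI% is the maximum inhibition over the tested range.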

In data set [4] the test system is SK-MES-1. The data set is described as follows: Cytotoxicity against human SK-MES-1 cells assessed as maximum inhibition of cell viability upto 198 uM incubated for 72 hrs by MTS assay relative to control. To be noted: up to 198 µM. The data set is classed as functional. Put shortly: as §1
Data set [5] has as its system MIA PaCa-2. The experiment in a line: Cytotoxicity against human MIA PaCa-2 cells assessed as maximum inhibition of cell viability upto 198 uM incubated for 72 hrs by MTS assay relative to control. The data set is classed as functional. The conditions noted are these: up to 198 µM. Put shortly: as §1
Data set [6] relates to MIA PaCa-2. The data set is described as follows: Cytotoxicity against human MIA PaCa-2 cells assessed as inhibition of cell viability incubated for 72 hrs by MTS assay. The data set is classed as functional, cell-based. To be noted: MIA PaCa-2, 72 h. Put shortly:
as §2

For data set [7], the system named is RPMI-8226. The experiment in a line: Cytotoxicity against human RPMI-8226 cells assessed as maximum inhibition of cell viability upto 198 uM incubated for 72 hrs by MTS assay relative to control. The data set is classed as functional. The conditions noted are these: up to 198 µM. Put shortly: as §1
The test system of data set [8] is RT112/84. The data set is described as follows: Cytotoxicity against human RT112/84 cells assessed as inhibition of cell viability incubated for 72 hrs by MTS assay. The data set is classed as functional, cell-based. To be noted: RT112/84, 72 h. The gist of the method:
as §2

Data set [9] has as its system HT-29. The experiment in a line: Cytotoxicity against human HT-29 cells assessed as maximum inhibition of cell viability upto 198 uM incubated for 72 hrs by MTS assay relative to control. The data set is classed as functional. The conditions noted are these: up to 198 µM. The gist of the method: as §1
For data set [10], the system named is NCI-H1975. The data set is described as follows: Cytotoxicity against human NCI-H1975 cells assessed as inhibition of cell viability incubated for 72 hrs by MTS assay. It counts as functional, cell-based. The conditions noted are these: NCI-H1975, 72 h. The gist of the method: as §2
The subject of data set [11] is RT112/84. The data set is described as follows: Cytotoxicity against human RT112/84 cells assessed as maximum inhibition of cell viability upto 198 uM incubated for 72 hrs by MTS assay relative to control. The data set is classed as functional. To be noted: up to 198 µM. The gist of the method:
as §1

Data set [12] concerns SK-MES-1. The data set is described as follows: Cytotoxicity against human SK-MES-1 cells assessed as inhibition of cell viability incubated for 72 hrs by MTS assay. It counts as functional, cell-based. The conditions noted are these: SK-MES-1, 72 h. Put shortly: as §2
Data set [13] relates to COLO 205. The experiment in a line: Cytotoxicity against human COLO 205 cells assessed as inhibition of cell viability incubated for 72 hrs by MTS assay. To be noted: COLO 205, 72 h. The data set is classed as functional, cell-based. Put shortly: as §2
Data set [14] relates to RPMI-8226. The experiment in a line: Cytotoxicity against human RPMI-8226 cells assessed as inhibition of cell viability incubated for 72 hrs by MTS assay. It counts as functional, cell-based. The conditions noted are these: RPMI-8226, 72 h. Put shortly:
as §2

In data set [15] the test system is OVCAR-3. The experiment in a line: Cytotoxicity against human OVCAR-3 cells assessed as maximum inhibition of cell viability upto 198 uM incubated for 72 hrs by MTS assay relative to control. It counts as functional. The conditions noted are these: up to 198 µM. The gist of the method: as §1
For data set [16], the system named is HepG2. The experiment in a line: Cytotoxicity against human HepG2 cells assessed as maximum inhibition of cell viability upto 198 uM incubated for 72 hrs by MTS assay relative to control. It counts as functional. To be noted: up to 198 µM. The gist of the method: as §1
For data set [17], the system named is NCI-H1975. The data set is described as follows: Cytotoxicity against human NCI-H1975 cells assessed as maximum inhibition of cell viability upto 198 uM incubated for 72 hrs by MTS assay relative to control. It counts as functional. To be noted: up to 198 µM. Put shortly:
as §1

Data set [18] relates to OVCAR-3. The experiment in a line: Cytotoxicity against human OVCAR-3 cells assessed as inhibition of cell viability incubated for 72 hrs by MTS assay. The data set is classed as functional, cell-based. The conditions noted are these: OVCAR-3, 72 h. Put shortly:
as §2

Data set [19] has as its system HepG2. The data set is described as follows: Cytotoxicity against human HepG2 cells assessed as inhibition of cell viability incubated for 72 hrs by MTS assay. It counts as functional, cell-based. To be noted: HepG2, 72 h. The gist of the method: as §2

pIC50: −log10 of the molar value.

Regarding `C[C@H](NP(=S)(OC[C@H]1O[C@@H](n2cc(F)c(=O)[nH]c2=O)C[C@@H]1O)Oc1cccc2ccccc12)C(=O)OCc1ccccc1` (some centres undefined), the Imax with COLO 205 [1] is given as 100%; in the data set on SK-MES-1 [4] it was 97%; with MIA PaCa-2 [5], 100%; in the data set on RPMI-8226 [7] it was 100%; with HT-29 [9] it was 100%; in the data set with RT112/84 [11] it was 97%. Besides, the Imax with OVCAR-3 [15], with HepG2 [16] and with NCI-H1975 [17] was 100% in each case. The Drug metabolism result in data set [2] is “Metabolite_Detected”. Moreover, the pIC50 (in general, the IC50 on a negative log10 scale, so that one unit is a factor of ten) in the data set with HT-29 [3] is 5.55; in the data set on MIA PaCa-2 [6], 5.57; in the data set on RT112/84 [8], 5.60; in the data set on NCI-H1975 [10], 4.00; in the data set on SK-MES-1 [12], 5.60; in the data set on COLO 205 [13], 5.40. Moreover, the pIC50 in the data set with RPMI-8226 [14] was 5.18; with OVCAR-3 [18], 4.67; with HepG2 [19] it was 4.59.
